Consider five compounds from ChEMBL document CHEMBL4270536, “Preparation, characterisation and biological evaluation of new N-phenyl amidobenzenesulfonates and N-phenyl ureidobenzenesulfonates inducing DNA double-strand breaks. Part 3. Modulation of ring A” (Eur J Med Chem, 2018).

Each structure is given as a SMILES string. The source made the active and inactive calls. No cut-off for these calls is given here.

The subject of assay [1] is MCF7. Put plainly: Antiproliferative activity against human MCF7 cells after 48 hrs by SRB assay. The settings on record: MCF7, 48 h. The format is functional, cell-based. The procedure, abridged:
(§1)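 Cells grown in DMEM with 5% FBS at 37 C; seeded per well at 2.5 x 10^3 (HT-1080), 4.0 x 10^3 (HT-29), 3.0 x 10^3 (M21) or 2.5 x 10^3 (MCF7). Drugs from 40 mM DMSO stock, serial dilutions, final 100 µM to 78 nM, DMSO <0.5%.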
(In general: In SRB staining, fixed cells bind dye roughly in proportion to their protein.)

The test system of assay [2] is M21. Put plainly: Cell cycle arrest in human M21 cells assessed as accumulation at sub-G1 phase at 1.8 uM after 24 hrs by DAPI staining based flow cytometry relative to control. The format is functional. The method, boiled down:
(§2)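 Flow cytometry in M21 cells seeded in six-well plates, allowed 24 h, then exposed 24 h to drug (2- or 5-fold IC50); DMSO 0.5% control. Trypsinized, PBS-washed, fixed in ice-cold EtOH, stained with 2 mg/mL DAPI in PBS; sub-G1, G0/G1, S and G2/M fractions measured on LSR II cytometer.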
For orientation: In flow cytometry, cells or beads pass a laser one at a time.

Assay [3] deals with M21. The assay is described as follows: Cell cycle arrest in human M21 cells assessed as accumulation at G0/G1 phase at 1.8 uM after 24 hrs by DAPI staining based flow cytometry relative to control. In kind it is functional. The method, boiled down: as §2
Assay [4] deals with HT-1080. Put plainly: Antiproliferative activity against human HT1080 cells after 48 hrs by SRB assay. In kind it is functional, cell-based. The settings on record: HT-1080, 48 h. The method, boiled down: as §1
Assay [5] relates to M21. The assay is described as follows: Cell cycle arrest in human M21 cells assessed as accumulation at S phase at 1.8 uM after 24 hrs by DAPI staining based flow cytometry relative to control. The format is functional. The procedure, abridged: as §2
In assay [6] the test system is M21. The assay is described as follows: Cell cycle arrest in human M21 cells assessed as accumulation at G2/M phase at 1.8 uM after 24 hrs by DAPI staining based flow cytometry relative to control. In kind it is functional. The method, boiled down: as §2
Assay [7] has as its system M21. Put plainly: Cell cycle arrest in human M21 cells assessed as accumulation at G2/M phase at 2 times IC50 after 24 hrs by DAPI staining based flow cytometry relative to control.
Assay [8] concerns M21. Put plainly: Induction of DNA damage in human M21 cells assessed as increase in gammaH2Ax level at 5 times IC50 after 24 hrs by immunofluorescence based epifluorescence microscopy. The format is functional, cell-based. The method, boiled down:
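M21 cells (1 x 10^5) on fibronectin-coated (5 µg/mL, 1 h, 37 C) cover slides, 24 h attachment, then drug for 24 h; DMSO 0.25% in medium as control. Fixed with 3.7% formaldehyde, permeabilized with 0.1% saponin/3% BSA, mouse anti-H2AX pS139 (1:8000), DAPI nuclear stain; γH2AX foci imaged by epifluorescence microscopy.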

A short description of assay [9]: Alkylating activity at DNA (unknown origin) after 90 mins by colorimetric NBP assay relative to chlorambucil. The format is functional. The method, boiled down: (§3)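 NBP alkylation kinetics (Bardos colorimetric method): 400 nmol drug in 1 mL ethanol mixed with 1 mL NBP (10% v/v in 95% ethanol), 1 mL 50 mM acetate buffer pH 4.3 and 1 mL ethanol, kept on ice, then heated at 80 C in shaking water bath; stopped on ice 5 min after 0, 30, 60, 90 min. Rate constant from linear regression of absorbance curve; chlorambucil as positive control.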

Assay [10] has as its system M21. Put plainly: Cell cycle arrest in human M21 cells assessed as accumulation at sub-G1 phase at 2 times IC50 after 24 hrs by DAPI staining based flow cytometry relative to control.
Assay [11] relates to M21. Put plainly: Cell cycle arrest in human M21 cells assessed as accumulation at G0/G1 phase at 2 times IC50 after 24 hrs by DAPI staining based flow cytometry relative to control.
Assay [12] is described as follows: Alkylating activity at DNA (unknown origin) after 90 mins by colorimetric NBP assay. In kind it is functional. The method, boiled down:
as §3

Assay [13] deals with M21. The assay is described as follows: Antiproliferative activity against human M21 cells after 48 hrs by SRB assay. The settings on record: M21, 48 h. In kind it is functional, cell-based. The procedure, abridged: as §1
Assay [14] has as its system HT-29. Put plainly: Antiproliferative activity against human HT-29 cells after 48 hrs by SRB assay. The format is functional, cell-based. Conditions: HT-29, 48 h. The method, boiled down:
as §1

Assay [15] deals with M21. The assay is described as follows: Cell cycle arrest in human M21 cells assessed as accumulation at S phase at 2 times IC50 after 24 hrs by DAPI staining based flow cytometry relative to control.

By IC50 is commonly meant the concentration at which inhibition is half-maximal. High values mean weaker potency, low ones greater potency.

As to `CC[C@@]1(O)C(=O)OCc2c1cc1n(c2=O)Cc2cc3c(CN(C)C)c(O)ccc3nc2-1` [TOPOTECAN], the IC50 amounted to 0.2 µM in assay [1] and 0.5 µM in assay [4]. Further, the Activity in assay [2] is listed as 0.1%; in assay [3] it was 45.2%; in [5], 31.9%; in [6], 22.8%.
Turning to `CCNC(=O)Nc1ccc(S(=O)(=O)Oc2ccccc2I)cc1`, the Activity in assay [7] is recorded as 8.7%; in assay [10], 0.3%; in [11] it was 67.6%; in assay [15] it was 23.4%. Also, the outcome in [8] was Active. In assay [9], this compound showed a fold change (FC) of 42. Also, the IC50 in [1] came out at 1.1 µM; in assay [4], 0.14 µM; in [13], 5.6 µM; in assay [14], 5.3 µM. The same compound had a K in [12] of 0.12 ×10⁻³ /s.
For the compound `CC(C)c1ccccc1OS(=O)(=O)c1ccc(NC(=O)NCCCCl)cc1`, the Activity was 17.2% in assay [7], 0.8% in assay [10], 43.4% in assay [11] and 38.6% in assay [15]. Besides, the result in assay [8] was Active. For the same compound, the fold change (FC) in assay [9] is 160. In addition, the IC50 came out at 7.4 µM in assay [1], 2.7 µM in assay [4], 9.3 µM in assay [13] and 6.9 µM in assay [14]. In assay [12], the K was found to be 0.033 ×10⁻³ /s.
Consider `CCCNC(=O)Nc1ccc(S(=O)(=O)Oc2ccccc2I)cc1`, for which the Activity in assay [7] was found to be 10.7%; in [10], 0.1%; in assay [11] it was 62.6%; in assay [15] it was 26.6%. Also, the result in assay [8] was Active. Further, the fold change (FC) in assay [9] was 13. The IC50 was determined as 2.9 µM in [1], 0.7 µM in assay [4], 5.4 µM in assay [13] and 6.8 µM in assay [14]. The compound further yielded a K in assay [12] of 0.4 ×10⁻³ /s.
On to `O=C(NCCCCl)Nc1ccc(S(=O)(=O)Oc2ccccc2I)cc1`, for which the Activity in assay [7] came to 13.5%; in assay [10], 0.1%; in assay [11], 54.4%; in assay [15], 32%. Further, in [8], the result was Active. The compound also had a fold change (FC) in [9] of 44. In addition, the IC50 in [1] was determined as 7.6 µM; in assay [4], 2.8 µM; in assay [13], 4.6 µM; in assay [14] it was 9.6 µM. For the same compound, the K in [12] amounted to 0.12 ×10⁻³ /s.
